Measurements taken from ChEMBL document CHEMBL1122161, “Irreversible enzyme inhibitors. 202. Candidate active-site-directed irreversible inhibitors of 5-fluoro-2'-deoxyuridine phosphorylase from Walker 256 rat tumor derived from 1-benzyl-5-(3-ethoxybenzyl)uracil” (J Med Chem, 1982).

Assays:
Rattus norvegicus = organism: Rattus norvegicus; assay: Irreversible inhibition of Walker 256 FUDR phosphorylase; expressed as Vo/Vi, velocity without inhibitor to that of velocity with inhibitor
How it was run: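 Walker 256 FUDR phosphorylase preincubated 20 min at ambient temperature with 20 μM (final) inhibitor in pH 5.9 arsenate-succinate buffer, 10% Me2SO, alongside zero-time tubes. Unbound inhibitor then removed by two 1-octanol extractions. Remaining activity assayed after adding 4 mM FUDR stock, stopped with 5% trichloroacetic acid, read as for reversible assay. V0/Vi of 2 corresponds to 50% inhibition.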

[1] = (§1) Ability for reversible inhibition of Walker 256 5-Fluoro-2'-deoxyuridine Phosphorylase; design: species or system Rattus norvegicus; details: read-out: I50
How it was run: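 Walker 256 rat tumor FUDR phosphorylase (uridine-deoxyuridine phosphorylase) was assayed with 400 μM FUDR substrate in pH 5.9 arsenate-succinate buffer containing 10% Me2SO. The value is the inhibitor concentration giving 50% inhibition (I50).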

[2] = as §1; design: species or system Rattus norvegicus; details: read-out: I 50
How it was run: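 Enzyme from Walker 256 rat tumor, assayed with 400 μM FUDR as substrate in pH 5.9 arsenate-succinate buffer with 10% Me2SO. Value reported as concentration giving 50% inhibition.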

Compound | IC50 [1] [nM] | Ratio (Rattus norvegicus) | IC50 [2] [nM]
CCOc1cccc(Cc2cn(Cc3cccc(NC(=O)Nc4cccc(S(=O)(=O)F)c4)c3)c(=O)[nH]c2=O)c1 |  | 1.2 | 1100
CCOc1cccc(Cc2cnc(O)nc2O)c1 |  |  | 1400
CCOc1cccc(Cc2cn(Cc3ccccc3)c(=O)[nH]c2=O)c1 |  |  | 1200
CCOc1cccc(Cc2cn(Cc3ccc(NC(=O)c4ccc(S(=O)(=O)F)cc4)cc3)c(=O)[nH]c2=O)c1 |  | 1 | 15000
CCOc1cccc(Cc2cn(Cc3cccc(NC(=O)c4cccc(S(=O)(=O)F)c4)c3)c(=O)[nH]c2=O)c1 |  | 1.1 | 3200
Cn1cc(Cc2ccccc2)c(=O)[nH]c1=O | 6200 |  | 
O=c1[nH]c(=O)n(Cc2ccccc2)cc1Cc1ccccc1 | 2600 |  | 
Oc1ncc(Cc2ccccc2)c(O)n1 | 5300 |  | 
CCOc1cccc(Cc2cn(Cc3ccc(NC(=O)c4cccc(S(=O)(=O)F)c4)cc3)c(=O)[nH]c2=O)c1 |  | 1 | 33000
CCOc1cccc(Cc2cn(Cc3cccc(NC(=O)c4ccc(S(=O)(=O)F)cc4)c3)c(=O)[nH]c2=O)c1 |  | 1 | 2500
Oc1ncc(Cc2cccc(OCc3ccccc3)c2)c(O)n1 | 500 |  | 
CCOc1cccc(Cc2cn(Cc3cccc(NC(=O)Nc4ccc(S(=O)(=O)F)cc4)c3)c(=O)[nH]c2=O)c1 |  | 1.1 | 1900

Further lines, with some results ahead:

IC50 [1] [nM] | Compound | Ratio (Rattus norvegicus) | IC50 [2] [nM]
1200 | CCOc1cccc(Cc2cn(Cc3cccc(NC(=O)c4ccccc4)c3)c(=O)[nH]c2=O)c1 | 1.2 | 
1900 | COc1cccc(Cc2cnc(O)nc2O)c1 |  | 
2500 | O=c1[nH]c(=O)n(Cc2ccccc2)cc1Cc1cccc(OCc2ccccc2)c1 |  | 
5700 | O=c1[nH]c(=O)n(CCCOc2ccccc2)cc1Cc1ccccc1 |  | 
3800 | CCOc1cccc(Cc2cn(Cc3ccc(NC(=O)c4ccccc4)cc3)c(=O)[nH]c2=O)c1 |  | 
